Results: ChEMBL document CHEMBL3596093, “Synthesis and antimicrobial evaluation of 5-aryl-1,2,4-triazole-3-thione derivatives containing a rhodanine moiety” (2015)
≈ marks a conversion by molar mass, not a printed value.

What was measured:
Pseudomonas aeruginosa [1] = test: Antibacterial activity against Pseudomonas aeruginosa 2004 after 24 hrs by two-fold serial dilution method; assay type: functional; conditions: Pseudomonas aeruginosa, 2004, 24 h
Summary of the method: (§1)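 Strains grown to mid-log phase in Mueller-Hinton broth, then diluted 1000-fold in the same broth to about 10^5 CFU/mL. Compounds were made up as DMSO stocks and two-fold serially diluted from a final top concentration of 64 µg/mL. Incubation was 37 °C for 24 h. Growth was read as absorbance at 630 nm on a microplate reader. MIC assays were run in triplicate.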

Escherichia coli [2] = test: Antibacterial activity against Escherichia coli KCTC 1924 after 24 hrs by two-fold serial dilution method; assay type: functional; conditions: KCTC 1924, 24 h; summary of the method: as §1
Staphylococcus aureus [3] = test: Bactericidal activity against methicillin-resistant Staphylococcus aureus CCARM 3167 after 24 hrs by agar plate method; assay type: functional; conditions: CCARM 3167, 24 h
Summary of the method: (§2)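 5 µL from each well without visible growth plated on fresh Mueller-Hinton agar, then 37 °C for a further 24 h. MBC is the lowest concentration giving no visible colonies. Run in triplicate.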

Staphylococcus aureus [4] = test: Antibacterial activity against Staphylococcus aureus KCTC 209 after 24 hrs by two-fold serial dilution method; assay type: functional; conditions: KCTC 209, 24 h; summary of the method: as §1
Staphylococcus aureus [5] = test: Antibacterial activity against Staphylococcus aureus KCTC 503 after 24 hrs by two-fold serial dilution method; assay type: functional; conditions: KCTC 503, 24 h; summary of the method: as §1
Staphylococcus aureus [6] = test: Bactericidal activity against quinolone-resistant Staphylococcus aureus CCARM 3505 after 24 hrs by agar plate method; assay type: functional; conditions: CCARM 3505, 24 h; summary of the method: as §2
Staphylococcus aureus [7] = test: Bactericidal activity against Staphylococcus aureus RN4220 after 24 hrs by agar plate method; assay type: functional; conditions: RN4220, 24 h
Summary of the method: (§3)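 Samples of 5 µL from MIC wells with no visible growth were plated onto fresh Mueller-Hinton agar and incubated a further 24 h at 37 °C. MBC is the lowest concentration giving no visible colony growth on the agar. Assays were run in triplicate.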

Staphylococcus aureus [8] = test: Antibacterial activity against quinolone-resistant Staphylococcus aureus CCARM 3505 after 24 hrs by two-fold serial dilution method; assay type: functional; conditions: CCARM 3505, 24 h
Summary of the method: (§4)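 Broth microdilution MIC. Bacteria grown to mid-log phase in Mueller-Hinton broth, diluted 1000-fold, about 10^5 CFU/mL. Compounds from DMSO stocks, two-fold serial dilution from a final 64 µg/mL. Incubation at 37 °C for 24 h. Growth read as absorbance at 630 nm on a microplate reader. Run in triplicate.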

Staphylococcus aureus [9] = test: Bactericidal activity against quinolone-resistant Staphylococcus aureus CCARM 3519 after 24 hrs by agar plate method; assay type: functional; conditions: CCARM 3519, 24 h; summary of the method: as §2
Staphylococcus aureus [10] = test: Antibacterial activity against Staphylococcus aureus RN4220 after 24 hrs by two-fold serial dilution method; assay type: functional; conditions: RN4220, 24 h; summary of the method: as §4
Streptococcus mutans [11] = test: Bactericidal activity against Streptococcus mutans 3065 after 24 hrs by agar plate method; assay type: functional; conditions: Streptococcus mutans, 3065, 24 h; summary of the method: as §3
Escherichia coli [12] = test: Antibacterial activity against Escherichia coli CCARM 1356 after 24 hrs by two-fold serial dilution method; assay type: functional; conditions: CCARM 1356, 24 h; summary of the method: as §1
Streptococcus mutans [13] = test: Antibacterial activity against Streptococcus mutans 3065 after 24 hrs by two-fold serial dilution method; assay type: functional; conditions: Streptococcus mutans, 3065, 24 h; summary of the method: as §1
Staphylococcus aureus [14] = test: Antibacterial activity against quinolone-resistant Staphylococcus aureus CCARM 3519 after 24 hrs by two-fold serial dilution method; assay type: functional; conditions: CCARM 3519, 24 h; summary of the method: as §4
Pseudomonas aeruginosa [15] = test: Antibacterial activity against Pseudomonas aeruginosa 2742 after 24 hrs by two-fold serial dilution method; assay type: functional; conditions: Pseudomonas aeruginosa, 2742, 24 h; summary of the method: as §1
Staphylococcus aureus [16] = test: Bactericidal activity against methicillin-resistant Staphylococcus aureus CCARM 3506 after 24 hrs by agar plate method; assay type: functional; conditions: CCARM 3506, 24 h; summary of the method: as §2
Staphylococcus aureus [17] = test: Antibacterial activity against methicillin-resistant Staphylococcus aureus CCARM 3506 after 24 hrs by two-fold serial dilution method; assay type: functional; conditions: CCARM 3506, 24 h; summary of the method: as §4
Staphylococcus aureus [18] = test: Ratio of MBC to MIC for Staphylococcus aureus KCTC 503; assay type: functional
Summary of the method: (§5)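 The ratio divides MBC by MIC for the same strain. MIC comes from two-fold broth microdilution in Mueller-Hinton broth (about 10^5 CFU/mL, 37 °C, 24 h, absorbance at 630 nm). MBC comes from subculturing 5 µL from clear wells onto Mueller-Hinton agar for another 24 h at 37 °C, taken as the lowest concentration with no colonies.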

Candida albicans = test: Antifungal activity against Candida albicans 7535 after 24 hrs by two-fold serial dilution method; assay type: functional; conditions: Candida albicans, 7535, 24 h
Staphylococcus aureus [19] = test: Antibacterial activity against methicillin-resistant Staphylococcus aureus CCARM 3167 after 24 hrs by two-fold serial dilution method; assay type: functional; conditions: CCARM 3167, 24 h; summary of the method: as §4
Salmonella typhimurium = test: Antibacterial activity against Salmonella typhimurium 2421 after 24 hrs by two-fold serial dilution method; assay type: functional, Salmonella enterica subsp. enterica serovar Typhimurium; conditions: Salmonella enterica, 2421, 24 h; summary of the method: as §1
Staphylococcus aureus [20] = test: Bactericidal activity against Staphylococcus aureus KCTC 503 after 24 hrs by agar plate method; assay type: functional; conditions: KCTC 503, 24 h; summary of the method: as §2
[21] = system: Staphylococcus aureus subsp. aureus RN4220; test: Ratio of MBC to MIC for Staphylococcus aureus RN4220; assay type: functional; summary of the method: as §5

| Compound | MIC (Pseudomonas aeruginosa [1]) [µg/mL] | MIC (Escherichia coli [2]) [µg/mL] | MBC (Staphylococcus aureus [3]) [µg/mL] | MIC (Staphylococcus aureus [4]) [µg/mL] | MIC (Staphylococcus aureus [5]) [µg/mL] | MBC (Staphylococcus aureus [6]) [µg/mL] | MBC (Staphylococcus aureus [7]) [µg/mL] | MIC (Staphylococcus aureus [8]) [µg/mL] | MBC (Staphylococcus aureus [9]) [µg/mL] | MIC (Staphylococcus aureus [10]) [µg/mL] | MBC (Streptococcus mutans [11]) [µg/mL] | MIC (Escherichia coli [12]) [µg/mL] | MIC (Streptococcus mutans [13]) [µg/mL] | MIC (Staphylococcus aureus [14]) [µg/mL] | MIC (Pseudomonas aeruginosa [15]) [µg/mL] | MBC (Staphylococcus aureus [16]) [µg/mL] | MIC (Staphylococcus aureus [17]) [µg/mL] | MIC (Candida albicans) [µg/mL] | MIC (Staphylococcus aureus [19]) [µg/mL] | MIC (Salmonella typhimurium) [µg/mL] | also measured |
| --- | --- | --- | --- | --- | --- | --- | --- | --- | --- | --- | --- | --- | --- | --- | --- | --- | --- | --- | --- | --- | --- |
| Cc1cccc(-c2n[nH]c(=S)n2/N=C/c2ccc(/C=C3\SC(=S)N([C@@H](Cc4ccccc4)C(=O)O)C3=O)cc2)c1 | > 128 | > 128 | 128 (≈ 219 µM) | > 64 | 64 (≈ 109 µM) | 64 (≈ 109 µM) | 32 (≈ 54.6 µM) | 16 (≈ 27.3 µM) | 128 (≈ 219 µM) | 32 (≈ 54.6 µM) | 256 (≈ 437 µM) | > 128 | 64 (≈ 109 µM) | 16 (≈ 27.3 µM) | > 128 | 64 (≈ 109 µM) | 16 (≈ 27.3 µM) | > 64 | 16 (≈ 27.3 µM) | > 128 | Ratio (Staphylococcus aureus [18]): <=4; MBC (Staphylococcus aureus [20]): 128 µg/mL (≈ 219 µM) |
| Cc1ccc(-c2n[nH]c(=S)n2/N=C/c2ccc(/C=C3\SC(=S)N([C@@H](Cc4ccccc4)C(=O)O)C3=O)cc2)cc1 | > 128 | > 128 | 64 (≈ 109 µM) | > 64 | 64 (≈ 109 µM) | 128 (≈ 219 µM) | 8 (≈ 13.7 µM) | 16 (≈ 27.3 µM) | > 128 | 8 (≈ 13.7 µM) | > 256 | > 128 | 64 (≈ 109 µM) | 16 (≈ 27.3 µM) | > 128 | 128 (≈ 219 µM) | 16 (≈ 27.3 µM) | > 64 | 8 (≈ 13.7 µM) | > 128 | Ratio (Staphylococcus aureus [18]): <=4; MBC (Staphylococcus aureus [20]): 64 µg/mL (≈ 109 µM) |
| O=C(O)[C@H](Cc1ccccc1)N1C(=O)/C(=C/c2ccc(/C=N/n3c(-c4ccc(Cl)cc4)n[nH]c3=S)cc2)SC1=S | > 128 | > 128 | 64 (≈ 106 µM) | > 64 | 16 (≈ 26.4 µM) | 64 (≈ 106 µM) | 16 (≈ 26.4 µM) | 16 (≈ 26.4 µM) | 128 (≈ 211 µM) | 8 (≈ 13.2 µM) | 32 (≈ 52.8 µM) | > 128 | 16 (≈ 26.4 µM) | 16 (≈ 26.4 µM) | > 128 | 128 (≈ 211 µM) | 16 (≈ 26.4 µM) | > 64 | 8 (≈ 13.2 µM) | > 128 | Ratio [21]: 2; MBC (Staphylococcus aureus [20]): 128 µg/mL (≈ 211 µM) |
